Consider two compounds from ChEMBL document CHEMBL1147081, “Structure of the deacetylase LpxC bound to the antibiotic CHIR-090: Time-dependent inhibition and specificity in ligand binding” (Proc Natl Acad Sci U S A, 2007).

For experiment [1], the target named is UDP-3-O-acyl-N-acetylglucosamine deacetylase (Escherichia coli K-12, UniProt P0A725, G210S/Q202W). Kind of experiment: Inhibition of Escherichia coli LpxC Q202W/G210S mutant.
Experiment [2] concerns the target T1, UDP-3-O-acyl-N-acetylglucosamine deacetylase (Escherichia coli K-12, UniProt P0A725).
T1 sequence (P0A725 whole entry): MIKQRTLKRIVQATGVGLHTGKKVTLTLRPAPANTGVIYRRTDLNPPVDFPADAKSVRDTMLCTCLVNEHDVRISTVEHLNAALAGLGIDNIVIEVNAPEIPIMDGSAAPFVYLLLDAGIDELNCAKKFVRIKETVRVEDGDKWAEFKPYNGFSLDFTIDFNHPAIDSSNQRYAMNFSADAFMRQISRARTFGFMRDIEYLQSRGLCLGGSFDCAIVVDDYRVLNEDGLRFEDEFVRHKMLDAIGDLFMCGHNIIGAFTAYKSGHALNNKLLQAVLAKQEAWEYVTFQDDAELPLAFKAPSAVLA
The experiment in a line: Inhibition of Escherichia coli LpxC.

In experiment [3] the target is UDP-3-O-acyl-N-acetylglucosamine deacetylase (Rhizobium leguminosarum bv. trifolii (strain WSM1325), UniProt C6ARS9, S214G/W206Q). The experiment in a line: Inhibition of Rhizobium leguminosarum LpxC W206Q/S214G mutant. In outline: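 Assays used 5 μM UDP-3-O-(R-3-hydroxymyristoyl)-N-acetylglucosamine substrate and varied inhibitor at constant 10% DMSO. An IC50 curve was fit to fractional activity (vi/vo), and Ki was derived with the Cheng–Prusoff relationship.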
Sequence of UDP-3-O-acyl-N-acetylglucosamine deacetylase (Rhizobium leguminosarum bv. trifolii (strain WSM1325), UniProt C6ARS9, S214G/W206Q) (C6ARS9 as listed by the source W206Q/S214G): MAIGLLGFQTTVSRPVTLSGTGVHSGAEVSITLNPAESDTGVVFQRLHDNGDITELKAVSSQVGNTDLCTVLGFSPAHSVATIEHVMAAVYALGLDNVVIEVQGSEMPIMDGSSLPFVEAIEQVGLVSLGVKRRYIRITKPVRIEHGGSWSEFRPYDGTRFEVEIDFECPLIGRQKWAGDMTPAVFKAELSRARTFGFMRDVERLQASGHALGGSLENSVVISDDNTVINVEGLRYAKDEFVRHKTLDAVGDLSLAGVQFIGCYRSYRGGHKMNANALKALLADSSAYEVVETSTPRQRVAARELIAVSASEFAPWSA

A short description of experiment [4]: Inhibition of Rhizobium leguminosarum LpxC.

Sequence of UDP-3-O-acyl-N-acetylglucosamine deacetylase (Escherichia coli K-12, UniProt P0A725, G210S/Q202W) (P0A725 whole entry Q202W/G210S): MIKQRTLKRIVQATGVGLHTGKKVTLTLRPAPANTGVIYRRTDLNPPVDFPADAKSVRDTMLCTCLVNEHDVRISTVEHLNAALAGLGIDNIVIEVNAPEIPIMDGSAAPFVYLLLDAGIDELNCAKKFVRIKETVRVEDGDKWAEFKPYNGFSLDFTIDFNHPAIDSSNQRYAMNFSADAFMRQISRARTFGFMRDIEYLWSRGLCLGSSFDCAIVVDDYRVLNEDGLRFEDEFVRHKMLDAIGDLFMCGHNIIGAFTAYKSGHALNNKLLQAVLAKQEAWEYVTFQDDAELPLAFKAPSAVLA

Take `CCCc1cc(C2=N[C@@H](C(=O)NO)CO2)cc(OC)c1OC`: the Ki is 340 nM in experiment [1], 53 nM in experiment [2], 110000 nM in experiment [3] and 380000 nM in experiment [4].
As to `O=C(NO)[C@@H](Cc1ccc2ccccc2c1)NS(=O)(=O)c1ccc2ccccc2c1`, the Ki in experiment [1] was 86 nM; in experiment [2] it was 69 nM; in experiment [3], 700 nM; in experiment [4], 5800 nM.
